# Experimental data collected from several papers.
# Species: human
# Matrix: plasma
SMILES,route,dose,notes,Cmax [ng/mL]
N=C(N)NCCC[C@@H](NC(=O)[C@@H](N)Cc1ccccc1)C(=O)N[C@@H](Cc1ccccc1)C(=O)N[C@@H](CCCCN)C(N)=O,subcutaneous,15 mg,"multiple doses, once daily, patients",726
CN(C)CCc1c[nH]c2ccccc12,intravenous,9 mg,"healthy volunteers, infusion",20.8
C=C(C)[C@@H]1CC[C@]2(NCCN3CCS(=O)(=O)CC3)CC[C@]3(C)[C@H](CC[C@@H]4[C@@]5(C)CC=C(C6=CC[C@@](COc7ncccc7C#N)(C(=O)O)CC6)C(C)(C)[C@@H]5CC[C@]43C)[C@@H]12,oral,100 mg,fed,390
CC[C@H](C)[C@H](NC(=O)[C@H](CC(C)C)NC(=O)[C@H](Cc1c[nH]c2ccccc12)NC(=O)[C@H](CCC(N)=O)NC(=O)[C@@H](NC(=O)[C@H](Cc1ccccc1)NC(=O)[C@H](C)NC(=O)[C@H](CCCCNC(=O)COCCOCCNC(=O)COCCOCCNC(=O)CC[C@H](NC(=O)CCCCCCCCCCCCCCCCCCC(=O)O)C(=O)O)NC(=O)[C@H](CCC(N)=O)NC(=O)[C@H](C)NC(=O)[C@@H](NC(=O)[C@H](CCCCN)NC(=O)[C@H](CC(=O)O)NC(=O)[C@H](CC(C)C)NC(=O)C(C)(C)NC(=O)[C@@H](NC(=O)[C@H](CO)NC(=O)[C@H](Cc1ccc(O)cc1)NC(=O)[C@H](CC(=O)O)NC(=O)[C@H](CO)NC(=O)[C@@H](NC(=O)[C@H](Cc1ccccc1)NC(=O)[C@@H](NC(=O)CNC(=O)[C@H](CCC(=O)O)NC(=O)C(C)(C)NC(=O)[C@@H](N)Cc1ccc(O)cc1)[C@@H](C)O)[C@@H](C)O)[C@@H](C)CC)[C@@H](C)CC)C(C)C)C(=O)N[C@@H](C)C(=O)NCC(=O)NCC(=O)N1CCC[C@H]1C(=O)N[C@@H](CO)C(=O)N[C@@H](CO)C(=O)NCC(=O)N[C@@H](C)C(=O)N1CCC[C@H]1C(=O)N1CCC[C@H]1C(=O)N1CCC[C@H]1C(=O)N[C@@H](CO)C(N)=O,subcutaneous,4.5 mg,"multiple doses, healthy volunteers",884
c1cc([C@H]2CC[C@]3(CC2)OO[C@]2(O3)C3CC4CC(C3)CC2C4)ccc1OCCN1CCOCC1,oral,800 mg,patients,1710
CC(=C/C=C/C(C)=C/C(=O)O)/C=C1\CCCc2ccccc21,oral,20 mg,"single dose, fasted, healthy volunteers",~70
C=CCNc1c(O)cc2c(O)c1C[C@@H](C)C[C@H](OC)[C@H](O)[C@@H](C)/C=C(\C)[C@H](OC(N)=O)[C@@H](OC)/C=C\C=C(/C)C(=O)N2,intravenous,400 mg/m²,"patients, infusion",7800
Cc1ncc2n1-c1ccc(Cl)cc1C(c1ccccc1F)=NC2,oral,2 mg,,10.3
